A word on the IC50: it is the concentration needed to halve the response being measured. By inhibition is commonly meant how much of the control response was suppressed.

Test [1] in a line: Inhibition of recombinant Candida albicans SAP2 using Dabcyl-Arg-Lys-Pro-Ala-Leu-Phe-Phe-Arg-Leu-Glu (EDANS)-Arg-OH as substrate incubated for 30 mins followed by substrate addition and measured after 30 mins by spectrophotometry.
The test system of test [2] is Candida albicans. The test is described as follows: Inhibition of recombinant Candida albicans SAP2 at 100 uM using Dabcyl-Arg-Lys-Pro-Ala-Leu-Phe-Phe-Arg-Leu-Glu (EDANS)-Arg-OH as substrate incubated for 30 mins followed by substrate addition and measured after 30 mins by spectrophotometry relative to control. Particulars: time 60.0 min. The method in brief: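 FRET assay with purified expressed C. albicans SAP2 in 50 mM sodium citrate, 50 mM NaCl, pH 4.5. Compound (diluted in DMSO) was preincubated with enzyme 30 min before adding the Dabcyl/EDANS peptide substrate (18.75 μM solution in DMSO). Reaction ran 30 min at 30 °C, then fluorescence was read at ex 340, em 485 nm. Pepstatin A was the positive control.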

The test system of test [3] is Candida albicans. The test can be described thus: Antibiofilm activity against azole resistant Candida albicans 0304103 assessed as inhibition of biofilm formation incubated for 24 hrs by XTT-dye based assay. The class given is functional, organism-based. Particulars: dose 4-64 µg/ml. The method in brief:
(§1)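 Cell suspensions (1.0 × 10^5 CFU/mL) were adhered for 90 min at 37°C, then rinsed three times with PBS. Compounds were added at a range of concentrations from 2 mg/mL DMSO stocks, with fluconazole as the positive control. Plates were cultured 24 h at 37°C, and biofilm was measured semi-quantitatively by XTT reduction.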
For orientation: Formazan colour is commonly taken as a measure of viable cells.

Test [4] concerns Candida tropicalis. The test is described as follows: Antibiofilm activity against azole resistant Candida tropicalis 10186 assessed as inhibition of biofilm formation incubated for 24 hrs by XTT-dye based assay. It counts as functional, organism-based. Particulars: dose 4-64 µg/ml. The method, boiled down:
as §1

The test system of test [5] is Candida albicans. The test can be described thus: Antibiofilm activity against azole resistant Candida albicans 0304103 assessed as inhibition of biofilm formation at 64 ug/ml incubated for 24 hrs by XTT-dye based assay relative to control. The class given is functional. The method in brief:
as §1

Test [6] concerns Candida tropicalis. The test is described as follows: Antibiofilm activity against azole resistant Candida tropicalis 10186 assessed as inhibition of biofilm formation at 64 ug/ml incubated for 24 hrs by XTT-dye based assay relative to control. The class given is functional. The method, boiled down:
as §1

For test [7], the system named is Candida albicans. The test can be described thus: Downregulation of SAP2 in azole resistant Candida albicans 0304103 at 64 ug/ml by qRT-PCR analysis. It counts as functional. The note with it: dose 64.0 µg/ml. In general terms: Real-time PCR tracks product formation cycle by cycle.
Test [8] has as its system Candida albicans. The test can be described thus: Antifungal activity against azole resistant Candida albicans 0304103 infected in ICR mouse assessed as reduction in fungal burden in kidney at 10 mg/kg, ip administered for 4 days. It counts as functional, organism-based. Particulars: time 4.0 day. The method in brief: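 Female ICR mice (20–25 g) were immunosuppressed with cyclophosphamide, 100 mg/kg ip in saline. After 24 h they were infected iv with 0.2 mL of 1×10^5 CFU/mL cells. Starting 24 h after infection, mice (4 per group) received the drug ip once daily for four days; controls received saline or fluconazole 10 mg/kg. Kidneys were homogenized and plated on YPD at 30°C for log10 CFU.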

The source made the active and inactive calls. The calls are words filed in the database; no cut-off is given here. Where only a bound is given, the exact number is not on record here.

In the case of `O=C(O)COc1ccc(/C=C2\C(=O)N(c3ccc(Cl)cc3)N=C2c2ccccc2)cc1`, the IC50 in test [1] turned out to be 13 µM. Also, the inhibition in test [2] worked out at 96%.
Consider `CCn1cc(/C=C(\NC(=O)c2ccccc2OC)C(=O)NCCO)c2ccccc21`, for which the IC50 in test [1] is 46.1 µM.
Regarding `O=C(O)COc1ccc(/C=C2\C(=O)N(c3ccc(F)cc3)N=C2c2ccccc2)cc1`, the IC50 in test [1] amounted to 39.6 µM. Moreover, in test [2], the inhibition is 71%.
For the compound `O=C(O)COc1ccc(/C=C2\C(=O)N(c3ccc(F)cc3)N=C2c2ccccc2)cc1OCC(=O)O`, the IC50 in test [1] is 33.7 µM. In test [2], the inhibition was 83%.
For `Cc1ccc(N2N=C(c3ccccc3)/C(=C/c3ccc(OCC(=O)O)cc3OCC(=O)O)C2=O)cc1` the same measures were 13.5 µM and 99%.
The matching figures for `O=C(O)COc1ccc(/C=C2\C(=O)N(c3ccccc3)N=C2c2ccccc2)cc1`: 18.2 µM and 94%.
For `COc1ccc(N2N=C(c3ccccc3)/C(=C/c3ccc(OCC(=O)O)cc3)C2=O)cc1` the same measures were 20.4 µM and 95%.
Turning to `O=C(O)COc1ccc(/C=C2\C(=O)N(c3cccc(Cl)c3)N=C2c2ccccc2)cc1OCC(=O)O`, the IC50 in test [1] came out at 22.7 µM. Moreover, in test [2], the inhibition stood at 82%.
The matching figures for `O=C(O)COc1ccc(/C=C2\C(=O)N(c3ccccc3)N=C2c2ccccc2)cc1OCC(=O)O`: 18.5 µM and 86%.
With `Cc1ccc(-c2ccc3c(c2)N(Cc2ccc(F)cc2)C(=O)/C3=C/c2ccc(OCC(=O)O)cc2OCC(=O)O)cc1`, the inhibition in test [2] came out at 58%.
With `O=C(O)COc1ccc(/C=C2\C(=O)N(c3ccc(F)cc3)N=C2c2ccccc2)c(OCC(=O)O)c1`, the IC50 in test [1] was 17.9 µM. The inhibition in test [2] was 93%.
The matching figures for `CC(C)CC(=O)N[C@H](C(=O)N[C@H](C(=O)N[C@@H](CC(C)C)[C@@H](O)CC(=O)N[C@@H](C)C(=O)N[C@@H](CC(C)C)[C@@H](O)CC(=O)O)C(C)C)C(C)C` [PEPSTATIN]: 0.022 µM and 100%.
Take `COc1ccc(CN2C(=O)/C(=C/c3ccc(OCC(=O)O)cc3OCC(=O)O)c3ccc(-c4ccc(C)cc4)cc32)cc1`: the inhibition in test [2] amounted to 29%.
Take `Cc1ccc(-c2ccc3c(c2)N(Cc2ccc(Cl)cc2)C(=O)/C3=C/c2ccc(OCC(=O)O)cc2OCC(=O)O)cc1`: the inhibition in test [2] was 100%; in test [3] it was “Dose-dependent effect”; in test [4], “Dose-dependent effect”. Also, the inhibition at 64 µg/mL in test [5] and in test [6] was above 50% throughout. Also, the outcome in test [7] was Active.
In the case of `CCOc1ccc(/C=C2\C(=O)N(c3ccccc3)N=C2c2ccccc2)cc1`, the inhibition in test [2] was found to be 5%.
With `O=C(O)COc1ccc(/C=C2\C(=O)N(c3ccccc3)N=C2c2ccccc2)c(OCC(=O)O)c1`, in test [1], the IC50 was determined as 10.1 µM. Besides, in test [2], the inhibition came to 99%.
The matching figures for `O=C(O)COc1ccc(/C=C2\C(=O)N(c3cccc(Cl)c3)N=C2c2ccccc2)cc1`: 26.4 µM and 90%.
Consider `O=C(O)COc1ccc(/C=C2\C(=O)N(c3ccc(F)cc3F)N=C2c2ccccc2)c(OCC(=O)O)c1`, for which, in test [1], the IC50 came to 32.7 µM. Also, the inhibition in test [2] was determined as 86%.
Turning to `Cc1ccc(N2N=C(c3ccccc3)/C(=C/c3ccc(OCC(=O)O)c(OCC(=O)O)c3)C2=O)cc1`, the IC50 in test [1] amounted to 22.3 µM. Also, the inhibition in test [2] was 85%.
As for `CCc1ccc(/C=C2\C(=O)N(c3ccccc3)N=C2c2ccccc2)cc1`, the inhibition in test [2] is 7%.
Turning to `Cc1ccc(N2N=C(c3ccccc3)/C(=C/c3ccc(OCC(=O)O)cc3)C2=O)cc1`, the IC50 in test [1] is 21.6 µM. For the same compound, the inhibition in test [2] came to 93%.
Regarding `Cc1ccc(-c2ccc3c(c2)N(Cc2ccc(C#N)cc2)C(=O)/C3=C/c2ccc(OCC(=O)O)cc2OCC(=O)O)cc1`, the inhibition in test [2] is 100%; in test [3], “Dose-dependent effect”; in test [4], “Dose-dependent effect”. Further, in test [5], the inhibition at 64 µg/mL is above 50%. Besides, the outcome in test [7] was Active.
Turning to `Cc1ccc(N2N=C(c3ccccc3)/C(=C/c3ccccc3OCC(=O)O)C2=O)cc1`, the IC50 in test [1] worked out at 72.3 µM. Further, the inhibition in test [2] amounted to 63%.
As to `CC(=O)c1ccc(CN2C(=O)/C(=C/c3ccc(OCC(=O)O)cc3OCC(=O)O)c3ccc(-c4ccc(C)cc4)cc32)cc1`, the inhibition in test [2] was determined as 90%. The outcome in test [7] was Active.
Consider `O=C(O)COc1ccccc1/C=C1\C(=O)N(c2ccccc2)N=C1c1ccccc1`, for which the IC50 in test [1] came out at 62.1 µM. Besides, the inhibition in test [2] is 68%.
The matching figures for `Cc1ccc(CN2C(=O)/C(=C\c3ccc(OCC(=O)O)cc3OCC(=O)O)N(Cc3ccc(C)cc3)C2=O)cc1`: 23.8 µM and 91%.
The matching figures for `COc1ccc(N2N=C(c3ccccc3)/C(=C/c3ccc(OCC(=O)O)c(OCC(=O)O)c3)C2=O)cc1`: 21.5 µM and 88%.
For `Cc1ccc(-c2ccc3c(c2)N(Cc2ccc(C(F)(F)F)cc2)C(=O)/C3=C/c2ccc(OCC(=O)O)cc2OCC(=O)O)cc1`, the inhibition is 100% in test [2], “Dose-dependent effect” in test [3] and “Dose-dependent effect” in test [4]. The inhibition at 64 µg/mL in test [6] is above 50%. The outcome in test [7] was Active.
For `O=C(O)COc1ccccc1/C=C1\C(=O)N(c2ccc(Cl)cc2)N=C1c1ccccc1`, in test [1], the IC50 came out at 75.2 µM. Besides, the inhibition in test [2] stood at 60%.
Regarding `OC(Cn1cncn1)(Cn1cncn1)c1ccc(F)cc1F`, the result in test [8] was Active.
With `O=C1/C(=C\c2ccc(O)cc2)C(c2ccccc2)=NN1c1ccccc1`, the inhibition in test [2] was determined as 12%.
Turning to `CN(C)c1ccc(/C=C2\C(=O)N(c3ccccc3)N=C2c2ccccc2)cc1`, in test [2], the inhibition amounted to 11%.
`O=C(O)COc1ccc(/C=C2\C(=O)N(c3ccc(Cl)cc3)N=C2c2ccccc2)cc1OCC(=O)O`: the IC50 in test [1] amounted to 46.9 µM. The inhibition in test [2] is 70%.
The matching figures for `O=C(O)COc1ccccc1/C=C1\C(=O)N(c2cccc(Cl)c2)N=C1c1ccccc1`: 55.5 µM and 70%.
For `O=C(O)COc1ccc(/C=C2\C(=O)N(c3cccc(Cl)c3)N=C2c2ccccc2)c(OCC(=O)O)c1` the same measures were 11.5 µM and 99%.
With `Cc1ccc(-c2ccc3c(c2)N(Cc2ccc(S(C)(=O)=O)cc2)C(=O)/C3=C/c2ccc(OCC(=O)O)cc2OCC(=O)O)cc1`, the inhibition is 100% in test [2], “Dose-dependent effect” in test [3] and “Dose-dependent effect” in test [4].
For `COc1cc([C@H]2C(C(=O)c3ccc([N+](=O)[O-])cc3)=C(O)C(=O)N2CCCCCC(=O)O)ccc1O`, in test [1], the IC50 turned out to be 64 µM.
For `COc1ccc(N2N=C(c3ccccc3)/C(=C/c3ccc(OCC(=O)O)cc3OCC(=O)O)C2=O)cc1`, in test [1], the IC50 was found to be 15.7 µM. The inhibition in test [2] was 94%.
The matching figures for `Cc1ccc(CN2C(=O)C(=Cc3ccc(OCC(=O)O)cc3OCC(=O)O)C(=O)N2Cc2ccc(C)cc2)cc1`: 17.4 µM and 94%.
For `COc1ccc(N2N=C(c3ccccc3)/C(=C/c3ccccc3OCC(=O)O)C2=O)cc1` the same measures were 70.7 µM and 64%.
The matching figures for `O=C(O)COc1ccc(/C=C2\C(=O)N(c3ccc(Cl)cc3)N=C2c2ccccc2)c(OCC(=O)O)c1`: 10.8 µM and 99%.
For `O=C(O)COc1ccccc1/C=C1\C(=O)N(c2ccc(F)cc2)N=C1c1ccccc1`, the inhibition in test [2] was determined as 46%.
On the same count and under the same terms, to `O=C1/C(=C\c2ccc(Br)cc2)C(c2ccccc2)=NN1c1ccccc1` belongs 10%.

Values taken from ChEMBL document CHEMBL4765366, “Targeting fungal virulence factor by small molecules: Structure-based discovery of novel secreted aspartic protease 2 (SAP2) inhibitors” (Eur J Med Chem, 2020).
